From ChEMBL document CHEMBL1130878 (Bioorg Med Chem Lett, 1998)
pIC50: −log10 of the molar value.

How the values were obtained:
[1] = target: T1, Endothelin receptor type B (Sus scrofa, UniProt P35463); test: In vitro ability to inhibit specific [125I]ET1 binding to porcine kidney (inner medulla) membranes Endothelin B receptor
T1 sequence (P35463 whole entry): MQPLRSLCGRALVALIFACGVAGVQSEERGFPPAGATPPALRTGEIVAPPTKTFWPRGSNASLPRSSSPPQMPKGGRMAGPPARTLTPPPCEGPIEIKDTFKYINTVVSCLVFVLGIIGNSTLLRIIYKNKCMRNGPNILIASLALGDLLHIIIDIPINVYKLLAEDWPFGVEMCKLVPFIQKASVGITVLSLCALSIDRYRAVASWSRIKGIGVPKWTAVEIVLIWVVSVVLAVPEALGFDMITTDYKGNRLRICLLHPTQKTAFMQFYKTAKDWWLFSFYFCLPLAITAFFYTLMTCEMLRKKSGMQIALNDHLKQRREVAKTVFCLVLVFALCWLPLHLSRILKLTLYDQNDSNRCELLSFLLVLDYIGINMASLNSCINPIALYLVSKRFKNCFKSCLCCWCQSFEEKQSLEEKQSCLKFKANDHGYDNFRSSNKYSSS

Endothelin-1 receptor = target: T2, Endothelin-1 receptor (Rattus norvegicus, UniProt P26684); test: In vitro ability to inhibit specific [125I]ET1 binding to rat aorta membranes Endothelin A receptor; type: tissue-based
T2 sequence (P26684 whole entry): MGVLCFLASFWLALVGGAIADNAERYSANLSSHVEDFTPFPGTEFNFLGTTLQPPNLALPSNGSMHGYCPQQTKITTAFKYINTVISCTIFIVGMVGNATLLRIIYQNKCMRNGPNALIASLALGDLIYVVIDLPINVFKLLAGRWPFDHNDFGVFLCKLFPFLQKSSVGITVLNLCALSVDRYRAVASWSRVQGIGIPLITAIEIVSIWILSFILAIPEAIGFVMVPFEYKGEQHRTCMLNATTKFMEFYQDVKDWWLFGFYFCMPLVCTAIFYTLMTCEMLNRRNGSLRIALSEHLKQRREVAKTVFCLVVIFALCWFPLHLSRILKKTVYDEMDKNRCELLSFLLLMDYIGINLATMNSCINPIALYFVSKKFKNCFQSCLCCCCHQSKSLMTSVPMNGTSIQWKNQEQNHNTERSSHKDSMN

Rattus norvegicus = species: Rattus norvegicus; test: Compound was evaluated for the functional assay performed by obtaining ET-1 concentration-response curves [pA2(ETA)] in isolated rat aortic rings; settings: Aorta, read-out: pA2 (converted)
Procedure, shortened: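 Functional ETA assay: ET-1 concentration-response curves in isolated rat aortic rings with the endothelium removed. Antagonism is expressed as pA2.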

Oryctolagus cuniculus = species: Oryctolagus cuniculus; test: Compound was evaluated for the functional assay performed by obtaining sarafotoxin 6c concentration-response curves [pA2(ETB)] in isolated rabbit jugularis vein

pIC50 [1]	pIC50 (Endothelin-1 receptor)	SMILES	Kb (Rattus norvegicus)	Kb (Oryctolagus cuniculus)
6.00	8.47	COc1ccc(C(=O)/C(Cc2cccc(OC)c2)=C(\C(=O)O)c2ccc3nsnc3c2)cc1		
5.34	8.13	COc1ccc(C(=O)/C(Cc2ccccc2)=C(\C(=O)O)c2ccc3c(c2)OCO3)cc1		
6.34	7.55	COc1cc(C/C(C(=O)c2ccc3c(c2)CCO3)=C(/C(=O)O)c2ccc3nsnc3c2)cc(OC)c1OC		
5.74	8.34	COc1cccc(C(=O)/C(Cc2cc(OC)c(OC)c(OC)c2)=C(\C(=O)O)c2ccc3nsnc3c2)c1		
5.49	7.77	COc1ccc(C(=O)/C(Cc2ccc(SC)cc2)=C(\C(=O)O)c2ccc3nsnc3c2)cc1		
6.47	8.89	COc1ccc(C(=O)/C(Cc2cc(OC)c(OC)c(OC)c2)=C(\C(=O)O)c2ccc3c(c2)OCO3)cc1 [PD-156707 SODIUM]	25.1 nM	> 3160 nM
